The values that follow come from publication PMC3401037 (ACS Chemical Biology, 2012).

Assay [1] relates to GC signaling. The assay can be described thus: GRIZLY assay: bioluminescence of single GRE:Luc transgenic zebrafish larvae. It is filed as in vivo. As to conditions: for relative reporter (luciferase) activity in response to treatment: 5 dpf, compound added to the water; for inhibition of dexamethasone-induced relative reporter activity: in presence of 5 μM dexamethasone. In outline:
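Single 4 dpf transgenic larvae were placed one per well in E3 medium with 0.5 mM luciferin and dosed via the water at 5 dpf. The antagonist was given with 5 μM DEX; organotins with 5 μM DEX for 24 h; salt stress was 250 mM NaCl. Plates were sealed and read at 28 °C. Larval n was 48 for dose–response and 22 for salt. Tests were non-parametric, with EC50/IC50 from non-linear regression.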

Assay [2] relates to GC signaling. In words: AB.9 GRE:Luc cell reporter bioluminescence assay. It is filed as cell-based, zebrafish. As to conditions: AB.9 GRE:Luc cells; for inhibition of dexamethasone-induced relative reporter activity: co-treated with 10 nM DEX (Figure 2 legend: 5 nM). The essentials:
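AB.9 GRE:Luc cells were seeded at 35,000 cells/well one day ahead and held at 28 °C. Medium was then swapped for phenol-red-free L-15 with 0.5 mM luciferin before compound addition. Organotin runs used DEX in 17% (v/v) charcoal-treated FCS with TBT or DBT at 30–500 nM. Plates were sealed and read for 24 h at 28 °C. Analysis used one-way ANOVA with Dunnett's posttest; IC50 came from non-linear regression.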

Assay [3] deals with GC signaling. The assay can be described thus: Pilot chemical screen of FDA approved drug library, GRE:Luc larvae. It is filed as in vivo, zebrafish. The following applies: 48 h; for retest for activation of GC signaling: GRE:Luc larvae, at least 2 concentrations; for primary screen hit (activation of GC signaling): larvae, 4 μg/mL in 0.3% DMSO, robust z-score cutoff 1.49. In outline:
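Single 5 dpf GRE:Luc larvae in luciferin-E3 were exposed to library compounds at a final 4 μg/mL in 0.3% DMSO (prediluted to 40 μg/mL in 3% DMSO), with 5–11 replicates per compound. Each plate held 8 DEX (10 μM) and 8 DMSO controls; reading lasted 48 h. Hits were called from log-transformed AUCs, robust z-scored, above a cutoff of 1.49 chosen by ROC/Youden index. Retests used a second supplier and ≥2 concentrations.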

The next assay has as its system Luciferase expression. The assay can be described thus: Whole mount immunohistochemistry with anti-luciferase antibody in GRE:Luc larvae. It is filed as in vivo, zebrafish. As to conditions: 5 dpf larvae, 40 μM, 8 h.
Assay [4] deals with GC signaling. The assay can be described thus: Pilot chemical screen of FDA approved drug library, AB.9 GRE:Luc cells. It is filed as cell-based, zebrafish. As to conditions: 48 h; for retest for activation of GC signaling: at least 2 concentrations; for primary screen hit (activation of GC signaling): 4 μg/mL in 0.3% DMSO, robust z-score cutoff 12.3. In outline:
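GRE:Luc AB.9 cells in luciferin-L-15 received library compounds prediluted to 40 μg/mL in 3% DMSO, giving a final 4 μg/mL in 0.3% DMSO. There were 3 replica plates, each with 8 DEX (10 μM) and 8 DMSO controls, read for 48 h. Log-transformed trapezoidal AUCs were robust z-scored, with a cutoff of 12.3 set by ROC/Youden index. Retests used a second supplier, the same setup and ≥2 concentrations.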

Assay [5] relates to endogenous cortisol levels. In words: Cortisol-ELISA of larval extracts. It is filed as in vivo, zebrafish. The following applies: after 20 min. The essentials:
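Osmotic stress was induced in 5 dpf larvae with 250 mM NaCl, and endogenous cortisol was followed over time after exposure (n = 5).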

Structures are written as SMILES. “Also recorded” adds a separate entry of the source.

Turning to `C[C@]12CCC(=O)C=C1CC[C@@H]1[C@@H]2[C@@H](O)C[C@]2(C=O)[C@@H](C(=O)CO)CC[C@@H]12` [aldosterone], the “relative reporter (luciferase) activity in response to treatment” value (shortened to “relative reporter (luciferase) activity”) in the assay with GC signaling [1] (GRE:Luc larvae) is “did not respond”. For the same molecule, the “relative reporter activity in response to treatment” value in the assay on GC signaling [2] is “did not respond”.
On to `CC#C[C@]1(O)CC[C@H]2[C@@H]3CCC4=CC(=O)CCC4=C3[C@@H](c3ccc(N(C)C)cc3)C[C@@]21C` [mifepristone], for which the “inhibition of dexamethasone-induced relative reporter activity” value with GC signaling [1] (GRE:Luc larvae) and in the assay on GC signaling [2] was “blocked the response of the reporter to DEX treatment” in each case.
For the molecule `C=C1C[C@H]2[C@@H]3C=C(C)C4=CC(=O)CC[C@]4(C)[C@H]3CC[C@]2(C)[C@@]1(OC(C)=O)C(C)=O` [melengestrol acetate], in the assay on GC signaling [3], the “retest for activation of GC signaling” value is reported as “dose-dependently activate GC signaling” and the “primary screen hit (activation of GC signaling)” value (shortened to “primary screen hit”) is “missed”.
In the case of `C[C@]12CCC(=O)C=C1CC[C@@H]1[C@@H]2[C@@H](O)C[C@@]2(C)[C@H]1CC[C@]2(O)C(=O)CO` [cortisol, hydrocortisone], the “relative reporter (luciferase) activity” value in the assay with GC signaling [1] (GRE:Luc larvae) is listed as “responded in a dose-dependent manner”.
Regarding `CCC[CH2][Sn]([CH2]CCC)[CH2]CCC` [TBT, tributyltin], in the assay with GC signaling [1] (GRE:Luc larvae, 5 μM dexamethasone, measured for 24 h, p ≤ 0.05), the “lowest concentration inhibiting GC signaling in GRE:Luc larvae” value is 20 nM. The “inhibition of dexamethasone-induced relative reporter activity” value in the assay on GC signaling [1] (GRE:Luc larvae) was “effective in inhibiting GC signaling”; in the assay with GC signaling [2], “indistinguishable from cells treated with DEX alone”.
`C[C@H]1C[C@H]2[C@@H]3CCC4=CC(=O)C=C[C@]4(C)[C@@]3(F)[C@@H](O)C[C@]2(C)[C@@]1(O)C(=O)CO` [betamethasone]: the “fluorescence intensity of luciferase immunohistochemistry” value in the assay with Luciferase expression is on record as “significant (p = 0.0115, n = 10) increase”.
For the molecule `CC(=O)[C@H]1CC[C@H]2[C@@H]3CC=C4C[C@@H](O)CC[C@]4(C)[C@H]3CC[C@]12C` [pregnenolone], the “retest for activation of GC signaling” value in the assay with GC signaling [4] is on record as “did not activate the GC pathway”; with GC signaling [3], “confirmed to activate the GC signaling pathway in vivo”. The figures for the “cortisol levels in the larvae after treatment” value in assay [5] and in assay [5] (listed as Pregnenolone) were “significantly increased cortisol levels” and “increase in cortisol (hydrocortisone) levels”, respectively. Besides, the “primary screen hit” value with GC signaling [3] is listed as “scored as primary screen hits”.
Regarding `C[C@@H]1C[C@H]2[C@@H]3CCC4=CC(=O)C=C[C@]4(C)[C@@]3(F)[C@@H](O)C[C@]2(C)[C@@]1(O)C(=O)CO` [dexamethasone], the “induction of reporter activity at 1 dpf” value in the assay on GC signaling [1] (20 μM DEX, 1 dpf, 9 h after start of treatment) was “low-level yet non-significant induction”. Also, the “relative reporter (luciferase) activity” value in the assay on GC signaling [1] (GRE:Luc larvae) is listed as “increase in relative luciferase activity”; with GC signaling [1] (GRE:Luc larvae, listed as DEX) it was “responded in a dose-dependent manner”.
As to `C[C@]12C=CC(=O)C=C1CC[C@@H]1[C@@H]2C(=O)C[C@@]2(C)[C@H]1CC[C@]2(O)C(=O)CO` [prednisone], the “primary screen hit” value in the assay on GC signaling [4] is “being the exception”; with GC signaling [3], “not retained in the primary screen”. For the same molecule, the entries for the “retest for activation of GC signaling” value with GC signaling [4] and with GC signaling [3] were “weak activation of GC signaling only at the highest concentration tested” and “unable to do so at all concentrations tested”, respectively.
As to `Nc1c2c(nc3ccccc13)CCCC2O` (stereo not drawn) [hydroxytacrine], in the assay with GC signaling [4], the “primary screen hit” value is reported as “false positive hits” and the “retest for activation of GC signaling” value is on record as “could not be confirmed during the rescreen”.
For `CC(=O)S[C@@H]1CC2=CC(=O)CC[C@]2(C)[C@H]2CC[C@@]3(C)[C@@H](CC[C@@]34CCC(=O)O4)[C@H]12` [spironolactone], the “primary screen hit” value in the assay with GC signaling [3] is “scored as primary screen hits”.
On to `NCCC(O)(P(=O)(O)O)P(=O)(O)O` [pamidronic acid], for which, in the assay on GC signaling [4], the “primary screen hit” value is given as “false positive hits” and the “retest for activation of GC signaling” value is reported as “could not be confirmed during the rescreen”.
For `C[C@]12C[C@H](O)[C@H]3[C@@H](CCC4=CC(=O)CC[C@@]43C)[C@@H]1CC[C@@H]2C(=O)CO` [corticosterone], the “retest for activation of GC signaling” value in the assay with GC signaling [4] is on record as “able to activate the GC signaling pathway”. Moreover, in the assay with GC signaling [3], the “retest for activation of GC signaling” value is listed as “unable to do so at all concentrations tested” and the “primary screen hit” value is “not retained in the primary screen”.
As to `CCC[CH2][Sn]([Cl])([Cl])[CH2]CCC` [DBT, dibutyltin dichloride], the “inhibition of dexamethasone-induced relative reporter activity” value is “did not show statistically significant attenuation of GC signaling” in the assay on GC signaling [1] (GRE:Luc larvae); “significantly reduced by treatment with 250 and 500 nM DBT; also recorded: statistically significant inhibition of bioluminescence at higher concentrations” in the assay with GC signaling [2].
